According to the EternaBench riboswitch data:

System: MS2 coat protein
Experiment: apparent Kd, MS2 coat protein; higher = weaker binding; RNA-MaP array; FMN 200 µM where present
Method in brief: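 On Illumina sequencing-chip clusters, designs were transcribed by stalled E. coli RNA polymerase and titrated with SNAP-549-labelled MS2 coat protein (0.7 or 1.5 nM, doubling to 3 µM), without and then with constant ligand, in 100 mM Tris-HCl pH 7.5, 80 mM KCl, 4 mM MgCl2, BSA, DTT, yeast tRNA and Tween-20. Apparent Kd is the median of filtered per-cluster curve fits to green signal normalised to red-channel RNA signal and control-cluster median Fmax.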

[1] = designed as: OFF switch for flavin mononucleotide, no ligand
[2] = ligand present: flavin mononucleotide, designed as: OFF switch for flavin mononucleotide
[3] = designed as: ON switch for flavin mononucleotide, no ligand
[4] = ligand present: flavin mononucleotide, designed as: ON switch for flavin mononucleotide

Sequence | apparent Kd [1] [nM] | apparent Kd [2] [nM] | apparent Kd [3] [nM] | apparent Kd [4] [nM]
CCUCUACAUGAGGAUCACCCAUGUGAGGAUAUAUGCCCAUUACGCCAAGGGCGUGAUGAUAGAAGGCACAGGGU | 22.4 | 71.1 |  | 
GGUGUCGUAUGAGGAUAUGGUCAGCUUUGCUGACCAGAAGGCAUGUCAAUAGACAUGAGGAUCACCCAUGUAGUAAAGACACCA |  |  | 441 | 43.4
UCUUACGGAGGAUAUACAUGAGGAUCACCCAUGUAUGGUACGUUGGCUCUACCUUAUAGUAGAAGGCCGGAAGG | 37 | 233 |  | 
UUAAUUAUACAAGGAUAUCUAUUGUAAUUUCGUCUUACAUGAGGAUCACCCAUGUUAAUAUUUUUAGAGAAGGUGUAUUUUCAG |  |  | 113 | 63.7
AGUACUCAAAGAGUACGCAUACGCACAUGAGGAUCACCCAUGUAGGAUAUGCUACUCAAAGAGUAGUAGAAGGACAUAUACCUC | 4.31 | 4.46 |  | 
AAGUCUGGACGAGGAUAUCAGUUGUAUCUAGAAUCAACAUGAGGAUCACCCAUGUUGCAAUAGGGUGAGAAGGCGUUUGGGCAA |  |  | 81.8 | 18.1
CGCAACAUACAGAAGGAGUUAUUGAGAGGUUUACUAGGAUAUGUUCACAUGAGGAUCACCCAUGUCGUUUGGGAUUUUGUUGCG | 125 | 51.3 |  | 
GUGCACAUUCGAGGAUAUCGGAGAGAGAUCCUUCGAGAAGGCGAUUCAUGCUGUAUUAUUCUGGACAUGAGGAUCACCCAUGUG |  |  | 230 | 101
GGCUAGUCAGGAUAUACGAACAUGUCGCCAGAUGUCAAGGUACAUGAGGAUCACCCAUGUAGAAGGGACUAGCC | 42.7 | 168 |  | 
GCCUUAUCGGUCAGGAUAUACACCCGUCACUUCUUGUAGAAGGGACAUGAGGAUCACCCAUGUACAUUACAUUG | 313 | 177 |  | 
UAAUAAUAGCAAGGAUAUGGUUAUUAUAAUAUACCAGAAGGUGCACAUGAGGAUCACCCAUGUUUUAUAAUUUGUAAUUUAAAU | 30.7 | 27.3 |  | 
CUAUCUUAUGAGAAGGCGAUCAUGAAACAUGAUCGAGGAUAUCAUGUAAACAUGAGGAUCACCCAUGUAUGGGUAUUAUGGUAG |  |  | 175 | 57.1
GGACGUCACAUCUACAUGAGGAUCACCCAUGUCAAAAGACAUGAGGAUAUGCAUCCUAAUUGGAUGCAGAAGGCAUGGACGUCC |  |  | 1200 | 70.2
CGUGACGACAUAGGAUAUUGAUACAUGAGGAUCACCCAUGUCAACCAUUUAUCUCAAAUUGUUGACAAGAAGGAUGUGGUCACG |  |  | 263 | 13.6
UUAUUAUAUGUAGGAUAUGCAUAUUAUUAUUAUGCAGAAGGACAUGAGGAUCACCCAUGUAUAUUAUUAUUAUAUGUUAUAUAU | 25.5 | 36.9 |  | 
GCAAGAAUAGGAUAUACACCGUGUCAGCUUUUAUAUAUCGCACAUGAGGAUCACCCAUGUAGAAGGGUUCUCUG | 420 | 353 |  | 
ACAUGAGGAUCACCCAUGUGAAAACAAUGGCUGACACAGAGAUAGGAUAUAUGUGCAUAUCAAACAUAGAAGGGUCAUAACUGG | 50 | 50.6 |  | 
AUUUAUGUCAUAGGAUAUAUAAAUAAAUUUAUAACAUGAGGAUCACCCAUGUACUUUAGUAUGAGGUAGAAGGAUGAUAAGAGU |  |  | 35.1 | 26.7
UAUAUAUAGUAAGGAUAUGUAUAAAUUUUAUAAACAGAAGGUACUGACAUGAGGAUCACCCAUGUUUUAGUGUGGGCAUGUAGA | 96.2 | 147 |  | 
GGAGGACAUGAGGAUCACCCAUGUGGAUGGGCGCUAGGAUAUGCGUGCGGGAAGAGUGGAGCAGAAGGAGUGGGUU |  |  | 48.3 | 42.2
GUCAGCUCGUGAGGAUAUACAUGUGCUGGAUACAGCAUUAUAUUUUUCACAUGAGGAUCACCCAUGUAGAAGGCACGAGCUGAU | 16.6 | 29.9 |  | 
AUACAUGAGGAUCACCCAUGUUACAUGGUCUUGAUAUUACGUAGAAGGAUGAUAUUAUUAUUAGCAUAGGAUAUACAAUUUGUA | 57.5 | 44 |  | 
CGUAGUUGGUAAGGAUAUCCUACACUAUUCUGACCCGUGCAAGCUACAUGAGGAUCACCCAUGUGGGAGAAGGUGCGUCAACGU | 10.8 | 10.9 |  | 
UCCACGUGUGCAGGAUAUCCCACGAGCGCAACAUGAGGAUCACCCAUGUACCUGAGUCUCGGAACGGAGAAGGGUACAUGUUAA |  |  | 340 | 45.2
CGGGAGUCAGGAUAUACGAACAUGUCGCCAGAUGUCAUGGUACAUGAGGAUCACCCAUGUAGAAGGGAGGAGAU | 139 | 103 |  | 
UUUGCAUUCCGAGGAUAUUCAUAUAAUAAAUAAACAUGAGGAUCACCCAUGUGGCGAAAGCCUAGGGAGAAGGCGGUAUGCUUU |  |  | 155 | 26.8
AUUAUAUAGAAAGGAUAUAGAAUAUUAUUUUAACAUGAGGAUCACCCAUGUAACCUUAUGUGUAGCUAGAAGGUUCAUUUAUUA | 61.8 | 78.1 |  | 
CCUCGUUGGGAGGAUAUCCUUUUGGUUGGAGGAGGAGAAGGCUCGACAUGAGGAUCACCCAUGUGGGAUUUCCC | 62.4 | 194 |  | 

Sequence | apparent Kd [1] [nM] | apparent Kd [2] [nM] | apparent Kd [3] [nM] | apparent Kd [4] [nM]
CGCUCAAUUACUUUGAAUAGAAUCAGAAGGCGUAACAUGAGGAUCACCCAUGUAUUGACGUGUAACGAGGAUAUGAAUUGAGCG | 4.7 | 4.57 |  | 
GUAGAGUAGUGAGGAUAUACGAGAACGAUAGUUCGGCGAUCCAUUAAUACAUGAGGAUCACCCAUGUAGAAGGCACUUCUCUAC | 7.11 | 90.4 |  | 
AUAAAACAUGAGGAUCACCCAUGUCAACAAAGUCGAGGAUAUGGGUAAAUAAAAUAAGAACCAGAAGGCGAAUAAU |  |  | 597 | 132
UCUUUACAUGAGGAUCACCCAUGUGAGGAUAUGGAUUCGCUGGCCGUAGCCAGUGGAUCCAGAAGGCGCGUGAU | 74.7 | 64.9 |  | 
CCAGGCUUCGAGAAGGACAUGAGGAUCACCCAUGUGCGUGUGAAGCAGCCGUGAGGCUGCAUCAUGUAGGAUAUCGGAGUCUGA | 71.8 | 396 |  | 
ACUAUACGAGGAUAUACUGUCGGGCCUCGGACAUAAAUACGACAUGAGGAUCACCCAUGUAGAAGGCGUUUACU | 31.2 | 54 |  | 
UUGGAGUUCGUAGGAUAUGUAGGAUAUUCCUACAUGAGGAUCACCCAUGUUGACAUGGAGGAAGGACAGAAGGACGAGCUCCAU |  |  | 206 | 225
UAAAAGACUAGCUUUGGUAAGAUCACAUGAGGAUCACCCAUGUAGGAUAUGAGCAGAAAAUCUGCUCAGAAGGACAUGCUAGUC | 16.2 | 156 |  | 
GUGAAGAUAGCAGGAUAUCUAUUUCCUACAUGAGGAUCACCCAUGUAGGUGAUCAGCCGAGUAAAGGAGAAGGGCUAUCUUUAC |  |  | 22.8 | 9.29
GGAUAGGACAGAGGAUAUACGUGCUAGAGAUACUAGCAAAGUUUCCUCACAUGAGGAUCACCCAUGUAGAAGGCUGUCCUAUCG | 21.8 | 505 |  | 
CUUUUGUGAGGAUAUCAGUAGUAAAAAAAUAAAUUUACUACUGAGAAGGCACAUGAGGAUCACCCAUGUUCCUC | 42.2 | 296 |  | 
CUCAGCAAGGAAGGAUAUGGGUUUUCGCACAUGAGGAUCACCCAUGUCGCAGUCCCUACGGGAUCCCAGAAGGUCUAUGCGUGG |  |  | 260 | 16.3
CUUUUGUGAGGAUAUCAGUAGUAAUACAAUAGUAUUACUAUUGAGAAGGCACAUGAGGAUCACCCAUGUUCCUC | 39.4 | 156 |  | 
CGGCGCUGUCGAGAGGAUAUGCGGUGAUGGACAUGAGGAUCACCCAUGUUAGCGAUAGCAUCACGGUAGAAGGCUCCACAGCCGU |  |  | 31.8 | 13
GCAUCACAUGAGGAUCACCCAUGUCUUCGGAGUGGAGGAUAUGGUCACUGUAAACAGUGGCCAGAAGGCCGGAUGC |  |  | 82.6 | 94.5
UUACUAUUACAGAAGGCUAAAUAAUAUAUAAAUGGAGGAUAUGUAACAUGAGGAUCACCCAUGUUUCACCCACAUGAGGAUCAC | 8.45 | 23.8 |  | 
GAUAGGACAGAGAAGGACAUAGCUAGAGAUACUAGCAUAAGAACUUCAACAUGAGGAUCACCCAUGUAGGAUAUCUGUCCUAUC | 6.88 | 8.76 |  | 
AAUUCACAUGAGGAUCACCCAUGUGAGGAUAUGGAUUCGCUGGCCGUAGCCAGUGGAUCCAGAAGGCGCAUGAU | 29.2 | 35.6 |  | 
GCAAAUUAGUGAGGAUAUACAUAAUUUAUUUCUGUAGAAGGCACAAACCUCAAGACAUGAGGAUCACCCAUGUGGUAUUUAAGC | 155 | 415 |  | 
GCGUUACAUGAGGAUCACCCAUGUGAGGAUAUGGUUCGGUACUGUCCUGUCGCGUACUCCAGAAGGCACGUGUC | 31.3 | 34.7 |  | 
CGGGAAGUCGUAGGAUAUGGUGAUGUACAUGAGGAUCACCCAUGUCCGUCUUCUCUCACAAGAUGCCAGAAGGACGACUUCCGG |  |  | 766 | 103
CCGAUAAUGUAGGAUAUCGUAUCGGAGACGAUACGAGAAGGACAAACAUGAGGAUCACCCAUGUUCCUUAACGG | 16.6 | 19.9 |  | 
UGUAUGUAGGAGAAGGAGGACUUCAUGAGGAUCACCCAUGUGUUAGGACUUAGGAUAUCUGACGACAUGAGGAUCACCCAUGUG |  |  | 537 | 355
GUGAAACAUGAGGAUCACCCAUGUCAGGAUAUGAUACUAUGUACUUCGGUACAUAGUAUCAGAAGGGACAGUGA | 77.9 | 101 |  | 
CCGCCCUGGAGAGGAUAUGAUCCGUACUAAAGGUCAGAAGGCUCCGAGUUACAUGAGGAUCACCCAUGUAGGGCGGAAAAUAUG |  |  | 6.3 | 5.25
GGAUUUACUGAGGAUAUUGCAUCACCCGACUGAUAAGAAGGCAGAACAUGAGGAUCACCCAUGUGGGUACUCAC | 53.7 | 63.2 |  | 
UGCACCAACGAGAAGGCACAGAUCCAGCUCUUGACAUGAGGAUCACCCAUGUGAGGAUAUCGUAGGUGCGCAUUGGGACAAUCU | 11.9 | 103 |  | 
